Experimental data: ChEMBL document CHEMBL1148000, “Naphthyl piperazines with dual activity as 5-HT1D antagonists and 5-HT reuptake inhibitors” (Bioorg Med Chem Lett, 2007)
Activity calls are given as the source filed them. The rule behind the calls is not given here.

Tests used:
[1] = molecular target: T1, 5-hydroxytryptamine receptor 1D (Homo sapiens, UniProt P28221); test: Displacement of [3H]GR-125743 from human 5HT1D expressed in LM(tk-) cells; format: cell-based
Summary of the method: (§1)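 Human 5-HT1B or 5-HT1D receptors were cloned into L-M(tk-) cells, and membrane homogenates were prepared from these cells. Binding used [3H]-GR125743 as radioligand. Ki (nM) is the mean of runs in triplicate.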

[2] = molecular target: Sodium-dependent serotonin transporter (Homo sapiens, UniProt P31645); test: Displacement of [3H]citalopram from human 5HT transporter expressed in HEK293 cells; format: cell-based
Summary of the method: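 Human serotonin transporter was expressed in HEK293 cells. Inhibition was measured as displacement of [3H]-citalopram. Ki (nM) is the mean of runs in triplicate.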

[3] = molecular target: T1, 5-hydroxytryptamine receptor 1D; test: Antagonist activity at human 5HT1D expressed in LM(tk-) cells by [35S]GTPgamma binding assay; format: functional, cell-based
Summary of the method: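 5-HT dose–response curves for [35S]GTPγS binding were run in LM(tk-) cells stably expressing the human 5-HT1D receptor. Antagonism was read as the rightward shift of these curves. Results are given as KB or as % displacement at 30 nM.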

[4] = molecular target: 5-hydroxytryptamine receptor 1B (Homo sapiens, UniProt P28222); test: Displacement of [3H]GR-125743 from human 5HT1B expressed in LM(tk-) cells; format: cell-based; summary of the method: as §1
[5] = molecular target: T2, Adrenergic receptor alpha-1 (Rattus norvegicus, UniProt P15823+P23944+P43140); test: Displacement of [3H]prazosin from adrenergic alpha-1 receptor in rat cortical membranes; format: cell membranes, Membrane
T2 sequence (P15823 whole entry): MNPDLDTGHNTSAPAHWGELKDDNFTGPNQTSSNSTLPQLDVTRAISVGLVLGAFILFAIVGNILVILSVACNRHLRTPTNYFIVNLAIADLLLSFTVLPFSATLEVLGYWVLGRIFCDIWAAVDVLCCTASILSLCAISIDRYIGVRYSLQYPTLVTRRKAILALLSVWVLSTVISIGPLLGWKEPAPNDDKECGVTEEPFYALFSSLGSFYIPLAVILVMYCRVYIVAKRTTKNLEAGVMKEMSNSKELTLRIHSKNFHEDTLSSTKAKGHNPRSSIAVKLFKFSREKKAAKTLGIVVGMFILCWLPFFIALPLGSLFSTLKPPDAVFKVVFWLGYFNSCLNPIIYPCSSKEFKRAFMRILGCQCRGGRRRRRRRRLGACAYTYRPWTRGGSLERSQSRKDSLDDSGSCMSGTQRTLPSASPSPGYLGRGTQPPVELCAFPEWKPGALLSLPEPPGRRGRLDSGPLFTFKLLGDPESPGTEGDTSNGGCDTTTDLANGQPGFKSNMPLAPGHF
T2 sequence (P23944 whole entry): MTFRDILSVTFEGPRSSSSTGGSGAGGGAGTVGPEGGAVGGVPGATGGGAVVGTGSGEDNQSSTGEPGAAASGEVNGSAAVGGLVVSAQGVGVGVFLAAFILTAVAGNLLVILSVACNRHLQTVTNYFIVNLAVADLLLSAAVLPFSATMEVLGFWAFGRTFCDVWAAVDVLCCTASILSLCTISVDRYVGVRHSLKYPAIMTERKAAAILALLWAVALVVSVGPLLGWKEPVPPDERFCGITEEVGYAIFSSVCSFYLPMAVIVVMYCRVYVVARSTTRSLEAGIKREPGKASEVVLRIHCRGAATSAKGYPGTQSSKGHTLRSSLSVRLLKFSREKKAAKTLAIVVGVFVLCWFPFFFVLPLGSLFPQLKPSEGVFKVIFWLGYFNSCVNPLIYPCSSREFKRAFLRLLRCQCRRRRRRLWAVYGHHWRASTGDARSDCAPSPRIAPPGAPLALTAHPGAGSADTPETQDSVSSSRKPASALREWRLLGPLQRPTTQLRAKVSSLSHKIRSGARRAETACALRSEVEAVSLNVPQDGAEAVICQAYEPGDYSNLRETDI
T2 sequence (P43140 whole entry): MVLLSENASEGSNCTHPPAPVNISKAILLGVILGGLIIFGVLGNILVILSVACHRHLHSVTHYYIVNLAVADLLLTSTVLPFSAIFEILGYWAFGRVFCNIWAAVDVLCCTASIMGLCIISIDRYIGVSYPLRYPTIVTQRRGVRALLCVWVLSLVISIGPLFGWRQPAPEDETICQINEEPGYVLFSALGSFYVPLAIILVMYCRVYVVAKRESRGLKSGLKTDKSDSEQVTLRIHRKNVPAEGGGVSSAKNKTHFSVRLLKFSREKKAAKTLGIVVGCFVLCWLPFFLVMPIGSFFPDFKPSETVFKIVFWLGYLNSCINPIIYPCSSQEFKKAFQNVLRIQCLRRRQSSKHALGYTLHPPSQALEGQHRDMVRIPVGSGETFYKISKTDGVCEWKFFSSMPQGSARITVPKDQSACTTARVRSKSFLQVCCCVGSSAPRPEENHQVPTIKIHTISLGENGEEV
Summary of the method: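 Rat cortex membranes were used, with [3H]-prazosin as radioligand for α1 binding. Ki (nM) is the mean of runs in triplicate.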

D(2) dopamine receptor = D(2) dopamine receptor (Rattus norvegicus, UniProt P61169); test: Displacement of [3H]raclopride from dopamine D2 receptor in rat caudate membranes; format: cell membranes, Membrane
Summary of the method: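 D2 binding was measured in rat caudate membranes with [3H]-raclopride. Ki (nM) is the mean of runs in triplicate.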

[6] = molecular target: T3, 5-hydroxytryptamine receptor 1A (Homo sapiens, UniProt P08908); test: Displacement of [3H]8-OH-DPAT from human 5HT1A expressed in LM(tk-) cells; format: cell-based
T3 sequence (P08908 whole entry): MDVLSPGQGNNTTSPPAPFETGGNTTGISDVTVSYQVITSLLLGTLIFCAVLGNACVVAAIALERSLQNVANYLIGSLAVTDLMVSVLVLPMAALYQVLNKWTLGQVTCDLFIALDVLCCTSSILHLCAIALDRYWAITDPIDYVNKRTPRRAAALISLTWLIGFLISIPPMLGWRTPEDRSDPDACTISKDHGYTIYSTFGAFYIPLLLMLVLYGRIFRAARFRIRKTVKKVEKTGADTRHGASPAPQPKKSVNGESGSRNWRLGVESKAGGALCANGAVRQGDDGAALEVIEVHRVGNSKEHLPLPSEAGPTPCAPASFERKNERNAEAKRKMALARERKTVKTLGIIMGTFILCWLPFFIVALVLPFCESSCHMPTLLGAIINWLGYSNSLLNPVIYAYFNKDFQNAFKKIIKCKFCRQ
Summary of the method: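 Human 5-HT1A was cloned into L-M(tk-) cells, and membrane homogenates were prepared. Binding used [3H]-8-OH-DPAT as radioligand. Ki (nM) is the mean of runs in triplicate.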

Hypothalamus = test: Increase in extracellular 5HT level in guinea pig hypothalamus at 10 mg/kg, po after 3 hrs; format: functional, organism-based; parameters: dose 10 mg/kg; settings: Cavia porcellus
Summary of the method: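 Microdialysis was done in the hypothalamus of freely moving guinea pigs. Dosing was 10 mg/kg po. Extracellular 5-HT is expressed as a percentage of a pre-injection control period, assessed over 3 h post-dose, as means + SEM.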

[7] = molecular target: T1, 5-hydroxytryptamine receptor 1D; test: Functional antagonism of 5-HT-stimulated GTP-gamma-[35S] binding to human 5HT1D expressed in LM(tk-) cells at 30 nM; parameters: scale not given: the % may be the effect or the level left

Sodium-dependent serotonin transporter, sequence (P31645 whole entry): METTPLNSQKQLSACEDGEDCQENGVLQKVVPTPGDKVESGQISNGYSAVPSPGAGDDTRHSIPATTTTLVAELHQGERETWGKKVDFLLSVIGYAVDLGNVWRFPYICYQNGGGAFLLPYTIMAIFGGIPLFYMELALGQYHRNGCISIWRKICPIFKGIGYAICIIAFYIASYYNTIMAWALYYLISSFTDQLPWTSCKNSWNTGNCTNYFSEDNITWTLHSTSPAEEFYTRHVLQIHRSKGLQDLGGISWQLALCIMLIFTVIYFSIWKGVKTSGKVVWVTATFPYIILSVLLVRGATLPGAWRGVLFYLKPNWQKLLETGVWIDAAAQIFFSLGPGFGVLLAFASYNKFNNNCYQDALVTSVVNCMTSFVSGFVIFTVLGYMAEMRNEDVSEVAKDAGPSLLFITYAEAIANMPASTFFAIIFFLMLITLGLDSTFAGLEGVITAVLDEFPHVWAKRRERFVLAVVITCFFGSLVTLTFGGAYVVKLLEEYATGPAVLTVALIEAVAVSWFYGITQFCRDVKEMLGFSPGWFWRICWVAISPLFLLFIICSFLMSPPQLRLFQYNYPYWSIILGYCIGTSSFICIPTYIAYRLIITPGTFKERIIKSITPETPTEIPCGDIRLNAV
T1 sequence (P28221 whole entry): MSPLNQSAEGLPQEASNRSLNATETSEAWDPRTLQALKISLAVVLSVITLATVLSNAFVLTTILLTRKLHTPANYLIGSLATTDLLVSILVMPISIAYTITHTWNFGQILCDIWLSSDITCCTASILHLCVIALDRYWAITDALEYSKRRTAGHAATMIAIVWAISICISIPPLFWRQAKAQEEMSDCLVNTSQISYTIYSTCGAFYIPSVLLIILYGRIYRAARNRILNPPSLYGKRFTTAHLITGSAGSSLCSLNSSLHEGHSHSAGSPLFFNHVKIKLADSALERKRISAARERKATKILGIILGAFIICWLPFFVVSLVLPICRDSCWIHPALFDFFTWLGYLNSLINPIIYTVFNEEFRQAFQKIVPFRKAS
D(2) dopamine receptor, sequence (P61169 whole entry): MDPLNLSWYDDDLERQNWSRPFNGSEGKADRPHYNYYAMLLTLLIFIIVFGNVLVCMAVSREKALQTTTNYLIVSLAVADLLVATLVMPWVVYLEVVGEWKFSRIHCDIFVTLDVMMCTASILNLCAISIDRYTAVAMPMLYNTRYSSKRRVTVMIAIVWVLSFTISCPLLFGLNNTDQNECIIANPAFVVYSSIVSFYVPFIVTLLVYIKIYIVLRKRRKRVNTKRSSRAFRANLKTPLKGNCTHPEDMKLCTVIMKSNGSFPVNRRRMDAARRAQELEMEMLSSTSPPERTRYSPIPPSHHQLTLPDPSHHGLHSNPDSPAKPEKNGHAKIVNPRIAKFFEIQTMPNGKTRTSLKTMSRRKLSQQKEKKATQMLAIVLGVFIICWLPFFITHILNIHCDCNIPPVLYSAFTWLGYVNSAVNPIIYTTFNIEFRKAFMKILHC
5-hydroxytryptamine receptor 1B, sequence (P28222 whole entry): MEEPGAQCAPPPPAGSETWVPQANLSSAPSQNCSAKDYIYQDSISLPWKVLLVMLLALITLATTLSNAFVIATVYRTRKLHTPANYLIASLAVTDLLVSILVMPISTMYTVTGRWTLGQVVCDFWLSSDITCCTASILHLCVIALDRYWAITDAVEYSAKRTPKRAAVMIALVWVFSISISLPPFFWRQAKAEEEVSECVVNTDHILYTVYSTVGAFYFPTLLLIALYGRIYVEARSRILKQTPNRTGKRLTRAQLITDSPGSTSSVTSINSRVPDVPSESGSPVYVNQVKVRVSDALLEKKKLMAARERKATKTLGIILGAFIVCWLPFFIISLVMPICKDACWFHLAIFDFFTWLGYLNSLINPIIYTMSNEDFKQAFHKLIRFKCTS

| Structure (SMILES) | Ki [1] [nM] | Ki [2] [nM] | Kb [3] [nM] | Ki [4] [nM] | Ki [5] [nM] | Ki (D(2) dopamine receptor) [nM] | Ki [6] [nM] | Activity (Hypothalamus) | Activity [7] [%] |
| --- | --- | --- | --- | --- | --- | --- | --- | --- | --- |
| NC(=O)c1ccc2c(c1)CCOC2CCN1CC=C(c2c[nH]c3cc(F)ccc23)CC1 (centres undefined) | 8 | 0.1 | 4.3 | 203 | 0.7 | 42 | – | – | – |
| C[C@H]1CN(c2cccc3cc(F)ccc23)CCN1CC[C@@H]1OCc2cc(C(N)=O)ccc21 | 14 | 1.3 | 0.05 | 114 | 64 | 26 | 13 | – | – |
| C[C@H]1CN(c2ccc3cc(F)ccc3c2)CCN1CC[C@@H]1OCCc2cc(C(N)=O)ccc21 | 14 | 2.1 | 4.05 | > 1000 | 91 | 1170 | 307 | – | – |
| C[C@@H]1CN(c2cccc3cc(F)ccc23)CCN1CC[C@H]1OCCc2cc(C(N)=O)ccc21 | 88 | 7.4 | 11.1 | 91 | 74 | 78 | 105 | – | – |
| C[C@H]1CN(c2cccc3cc(F)ccc23)CCN1CC[C@H]1OCc2cc(C(N)=O)ccc21 | 67 | 8.8 | 1.9 | > 1000 | 43 | 107 | 13 | – | – |
| C[C@H]1CN(c2cccc3cc(C#N)ccc23)CCN1CC[C@@H]1OCCc2cc(C(N)=O)ccc21 | 0.9 | 2.2 | – | 21 | 353 | 287 | 26 | Active | 124 |
| C[C@@H]1CN(c2cccc3cc(F)ccc23)CCN1CC[C@@H]1OCCc2cc(C(N)=O)ccc21 | 7 | 3 | 0.01 | 103 | 80 | 71 | 115 | – | – |
| C[C@H]1CN(c2cccc3cc(C#N)ccc23)CCN1CC[C@H]1OCc2cc(C(N)=O)ccc21 | 1.8 | 1.3 | 0.18 | 88 | 338 | 346 | – | – | – |
| C[C@@H]1CN(c2cccc3cc(F)ccc23)CCN1CCC1OCCc2cc(C(N)=O)ccc21 (some centres undefined) | 56 | 0.8 | 0.01 | 281 | 16 | 4.7 | – | – | – |
| N#Cc1ccc2c(N3CCN(CC[C@@H]4OCCc5cc(C(N)=O)ccc54)CC3)cccc2c1 | 1 | 5.7 | – | 15 | 178 | 88 | 16 | – | 101 |
| NC(=O)c1ccc2c(c1)CCO[C@H]2CCN1CCN(c2ccc3cc(F)ccc3c2)CC1 | 10 | 8.1 | 0.86 | > 1000 | 96 | 704 | – | – | – |
